In ChEMBL document CHEMBL3259553 (J Med Chem, 2014):
In brackets after ≈: the same amount, converted by molar mass. Activity calls are given as the source filed them. No cut-off for these calls is given here.

What was measured:
[1] = system: Rattus norvegicus; experiment: Cardiotoxicity in thyroidectomized rat assessed as induction of alpha-MHC hnRNA expression in cardiac myocyte at 5 to 37.5 mg/kg, ip measured after 6 hrs; format: toxicity, organism-based, Heart; design: dose 5-37.5 mg/kg, route intraperitoneal; settings: in vivo
Summary of the method: (§1)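 Thyroidectomized rats were dosed intraperitoneally at 5, 20 or 37.5 mg/kg, with 4 rats per group. Vehicle was 4% DMSO, 15% PEG-400 and 81% of 30% HPBCD in phosphate buffer. Cardiac α-MHC hnRNA, in arbitrary units, and plasma concentration were measured 6 h after dosing. Comparators were untreated thyroidectomized rats and euthyroid rats.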

[2] = Plasma concentration in thyroidectomized rat at 37.5 mg/kg, ip measured after 6 hrs; format: ADME, organism-based; design: dose 37.5 mg/kg, route intraperitoneal; summary of the method: as §1
[3] = Plasma concentration in thyroidectomized rat at 5 mg/kg, ip measured after 6 hrs; format: ADME, organism-based; design: dose 5 mg/kg, route intraperitoneal; summary of the method: as §1
[4] = Intrinsic clearance in human hepatocytes assessed per million cells; format: ADME, cell-based, Hepatocyte; settings: read-out: CLH
[5] = biological target: hERG (KCNH2) (Homo sapiens, UniProt Q12809); experiment: Inhibition of human ERG
Summary of the method: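 hERG channel blockade was expressed as an IC20.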

[6] = biological target: Cytochrome P450 3A4 (Homo sapiens, UniProt P08684); experiment: Inhibition of CYP3A4 (unknown origin); format: ADME
[7] = biological target: Cytochrome P450 3A5 (Homo sapiens, UniProt P20815); experiment: Inhibition of CYP3A5 (unknown origin); format: ADME
[8] = biological target: Cytochrome P450 2C19 (Homo sapiens, UniProt P33261); experiment: Inhibition of CYP2C19 (unknown origin); format: ADME
Summary of the method: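 Time-dependent inhibition of the same enzyme was also assessed, with and without NADPH.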

[9] = AUC in rat at 5 mg/kg, iv; format: ADME, organism-based; design: dose 5 mg/kg, route intravenous; settings: plasma
[10] = Clearance in rat at 5 mg/kg, iv; format: ADME, organism-based; design: dose 5 mg/kg, route intravenous; settings: in vivo
Summary of the method: (§2)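 Rat pharmacokinetics after a 5 mg/kg dose given iv, or given orally as a suspension. Values are means with SD from N = 3 rats.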

[11] = Volume of distribution at steady state in rat at 5 mg/kg, iv; format: ADME, organism-based; design: dose 5 mg/kg, route intravenous; settings: in vivo, read-out: Vdss
Summary of the method: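 Rats, N = 3, dosed iv at 5 mg/kg in parallel with a 5 mg/kg oral suspension. Pharmacokinetic parameters are mean values with SD.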

[12] = AUC in rat at 5 mg/kg, po; format: ADME, organism-based; design: dose 5 mg/kg, route oral; settings: plasma
[13] = Tmax in rat at 5 mg/kg, po; format: ADME, organism-based; design: dose 5 mg/kg, route oral; settings: in vivo; summary of the method: as §2
[14] = Half life in rat at 5 mg/kg, po; format: ADME, organism-based; design: dose 5 mg/kg, route oral; settings: in vivo; summary of the method: as §2
[15] = Oral bioavailability in rat at 5 mg/kg; format: ADME, organism-based; settings: in vivo; summary of the method: as §2
[16] = system: Mus musculus; experiment: Antidyslipidemic activity in diet-induced obese C57Bl/6J mouse model assessed as reduction in liver size at 0.3 to 10 mg/kg, po administered daily for 23 days; format: functional, organism-based
Summary of the method: (§3)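 C57Bl/6J mice aged six weeks were fed a high fat diet for 34 weeks. Body weight and food intake were monitored. BMD and body composition were assessed on day 22, and laboratory assessments were made at study end.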

[17] = system: Mus musculus; experiment: Antidyslipidemic activity in diet-induced obese C57Bl/6J mouse model assessed as reduction in liver triglycerides at 0.3 to 10 mg/kg, po administered daily for 23 days; format: functional, organism-based; summary of the method: as §3
[18] = system: Mus musculus; experiment: Toxicity in diet-induced obese C57Bl/6J mouse model assessed as effect on bone mineral density at 0.3 to 10 mg/kg, po administered daily for 23 days; format: organism-based; design: dose 0.3-10 mg/kg, route oral; settings: in vivo; summary of the method: as §3
[19] = system: Mus musculus; experiment: Toxicity in diet-induced obese C57Bl/6J mouse model assessed as effect on heart size at 0.3 to 10 mg/kg, po administered daily for 23 days; format: organism-based; design: dose 0.3-10 mg/kg, route oral; settings: in vivo; summary of the method: as §3
[20] = system: Mus musculus; experiment: Toxicity in diet-induced obese C57Bl/6J mouse model assessed as effect on kidney size at 0.3 to 10 mg/kg, po administered daily for 23 days; format: organism-based; design: dose 0.3-10 mg/kg, route oral; settings: in vivo; summary of the method: as §3
[21] = species on record: Rattus norvegicus; experiment: Antidyslipidemic activity in hypercholesterolemic rat model assessed as reduction in non-HDL-C level; format: functional, organism-based
[22] = species on record: Rattus norvegicus; experiment: Antidyslipidemic activity in hypercholesterolemic rat model assessed as reduction in liver triglycerides; format: functional, organism-based
[23] = species on record: Rattus norvegicus; experiment: Toxicity in hypercholesterolemic rat model assessed as effect on TSH level; format: organism-based; settings: in vivo
[24] = species on record: Oryctolagus cuniculus; experiment: Antidyslipidemic activity in hypercholesterolemic rabbit model assessed as reduction in non-HDL-C level; format: functional, organism-based
[25] = species on record: Oryctolagus cuniculus; experiment: Antidyslipidemic activity in hypercholesterolemic rabbit model assessed as reduction in liver triglycerides; format: functional, organism-based
[26] = species on record: Oryctolagus cuniculus; experiment: Toxicity in hypercholesterolemic rabbit model assessed as effect on central thyroid axis; format: organism-based; settings: in vivo
[27] = system: Oryctolagus cuniculus; experiment: Antidyslipidemic activity in hypercholesterolemic rabbit model assessed as reduction in lipid level in coadministered with atorvastatin; format: functional, organism-based
[28] = species on record: Mus musculus; experiment: Antidyslipidemic activity in diet-induced obese C57Bl/6J mouse model assessed as improvement of insulin sensitivity; format: functional, organism-based
[29] = species on record: Mus musculus; experiment: Antidyslipidemic activity in diet-induced obese C57Bl/6J mouse model assessed as lowering glucose level to near normal level; format: functional, organism-based
[30] = system: Homo sapiens; experiment: Toxicity in healthy human with mildly elevated LDL-C level assessed as adverse events at 5 to 200 mg, po qd for 2 weeks by multiple ascending dose study; format: organism-based; settings: in vivo, 336 h
Summary of the method: (§4)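 Multiple ascending dose study lasting 2 weeks, run after a single ascending dose study. Healthy subjects with LDL-C >110 mg/dL took oral doses once daily from 5 to 200 mg. Safety, thyroid axis measures (free T4, free T3, TSH), heart rate, QT and liver enzymes were monitored. Lipid changes were compared with placebo.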

[31] = system: Homo sapiens; experiment: Toxicity in healthy human with mildly elevated LDL-C level assessed as effect on heart rate at 5 to 200 mg, po qd for 2 weeks by multiple ascending dose study; format: organism-based; settings: in vivo, 336 h
Summary of the method: (§5)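 Multiple ascending dose study after single ascending dose study. Healthy subjects with LDL-C >110 mg/dL received once daily oral doses of 5 to 200 mg for 2 weeks. Safety and tolerability were assessed, covering QT interval, heart rate, vital signs and liver enzymes.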

[32] = system: Homo sapiens; experiment: Toxicity in healthy human with mildly elevated LDL-C level assessed as effect on QT interval at 5 to 200 mg, po qd for 2 weeks by multiple ascending dose study; format: organism-based; settings: in vivo, 336 h; summary of the method: as §5
[33] = system: Homo sapiens; experiment: Toxicity in healthy human with mildly elevated LDL-C level assessed as effect on vital signs at 5 to 200 mg, po qd for 2 weeks by multiple ascending dose study; format: organism-based; settings: in vivo, 336 h; summary of the method: as §5
[34] = system: Homo sapiens; experiment: Toxicity in healthy human with mildly elevated LDL-C level assessed as reversible reduction in free T4 level at 100 mg, po qd for 2 weeks; format: organism-based; design: scale not given: the % may be the effect or the level left; settings: in vivo, 336 h
Summary of the method: (§6)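 Healthy subjects with LDL-C >110 mg/dL received once daily oral doses for 2 weeks in a multiple ascending dose study. Free T3, free T4 and TSH were compared with placebo.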

[35] = system: Homo sapiens; experiment: Toxicity in healthy human with mildly elevated LDL-C level assessed as effect on free T3 level at 100 to 200 mg, po qd for 2 weeks; format: organism-based; settings: in vivo, 336 h; summary of the method: as §6
[36] = system: Homo sapiens; experiment: Antidyslipidemic activity in healthy human with mildly elevated LDL-C level assessed as reduction in LDL-C at 50 to 200 mg, po qd for 2 weeks by multiple ascending dose study relative to placebo control; format: functional; design: scale not given: the % may be the effect or the level left; summary of the method: as §4
[37] = system: Homo sapiens; experiment: Antidyslipidemic activity in healthy human with mildly elevated LDL-C level assessed as reduction in lipids at 80 mg, po qd; format: functional, organism-based
[38] = system: Caco-2; experiment: Permeability from basolateral to apical side of human Caco2 cells; format: ADME, cell-based
[39] = Ratio of drug uptake in liver to plasma in diet-induced obese C57Bl/6J mouse model; format: ADME, tissue-based
[40] = Fraction unbound in human; format: ADME, organism-based; settings: in vivo
[41] = Solubility of the compound at pH 7.04; settings: buffer

Chain of Cytochrome P450 2C19 (P33261 whole entry): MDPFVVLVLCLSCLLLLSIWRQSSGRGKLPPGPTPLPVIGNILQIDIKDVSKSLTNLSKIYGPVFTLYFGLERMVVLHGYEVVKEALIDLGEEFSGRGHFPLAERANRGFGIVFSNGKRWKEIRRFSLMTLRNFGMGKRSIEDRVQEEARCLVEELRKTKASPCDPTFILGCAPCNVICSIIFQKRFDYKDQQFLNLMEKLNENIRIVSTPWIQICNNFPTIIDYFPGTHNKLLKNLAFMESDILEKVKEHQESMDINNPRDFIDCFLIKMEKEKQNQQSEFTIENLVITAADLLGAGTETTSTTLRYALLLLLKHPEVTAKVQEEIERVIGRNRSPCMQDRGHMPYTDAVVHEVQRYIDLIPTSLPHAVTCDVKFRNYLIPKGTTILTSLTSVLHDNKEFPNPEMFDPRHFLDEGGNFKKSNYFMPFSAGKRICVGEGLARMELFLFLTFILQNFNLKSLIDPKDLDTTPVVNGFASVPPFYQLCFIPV
Chain of Cytochrome P450 3A5 (P20815 whole entry): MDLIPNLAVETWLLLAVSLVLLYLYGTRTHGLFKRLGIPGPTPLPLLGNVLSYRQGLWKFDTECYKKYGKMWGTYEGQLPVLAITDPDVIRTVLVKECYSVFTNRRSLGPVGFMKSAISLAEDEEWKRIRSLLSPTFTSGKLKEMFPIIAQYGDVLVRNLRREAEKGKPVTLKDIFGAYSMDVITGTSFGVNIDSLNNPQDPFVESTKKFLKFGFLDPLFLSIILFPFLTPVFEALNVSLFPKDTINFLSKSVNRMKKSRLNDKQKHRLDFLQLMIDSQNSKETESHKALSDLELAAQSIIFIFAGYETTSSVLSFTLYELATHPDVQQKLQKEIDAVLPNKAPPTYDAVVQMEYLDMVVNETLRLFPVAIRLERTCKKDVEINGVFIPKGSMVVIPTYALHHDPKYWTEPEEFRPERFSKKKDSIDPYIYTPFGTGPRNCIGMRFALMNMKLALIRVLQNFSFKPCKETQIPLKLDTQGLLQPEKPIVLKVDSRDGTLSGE
Chain of Cytochrome P450 3A4 (P08684 whole entry): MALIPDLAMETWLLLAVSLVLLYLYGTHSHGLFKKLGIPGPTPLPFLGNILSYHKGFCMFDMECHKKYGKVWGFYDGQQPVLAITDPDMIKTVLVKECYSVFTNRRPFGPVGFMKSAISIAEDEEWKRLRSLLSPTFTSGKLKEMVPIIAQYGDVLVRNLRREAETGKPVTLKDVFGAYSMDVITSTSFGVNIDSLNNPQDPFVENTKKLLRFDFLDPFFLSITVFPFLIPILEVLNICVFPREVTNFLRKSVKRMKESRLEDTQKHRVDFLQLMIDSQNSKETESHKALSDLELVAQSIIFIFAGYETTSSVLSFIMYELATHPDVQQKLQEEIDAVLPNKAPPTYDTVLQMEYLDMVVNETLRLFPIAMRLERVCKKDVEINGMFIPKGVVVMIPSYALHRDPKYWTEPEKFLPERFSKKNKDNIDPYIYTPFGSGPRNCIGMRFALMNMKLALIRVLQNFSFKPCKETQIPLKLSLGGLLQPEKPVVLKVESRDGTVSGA
Chain of hERG (KCNH2) (Q12809 whole entry): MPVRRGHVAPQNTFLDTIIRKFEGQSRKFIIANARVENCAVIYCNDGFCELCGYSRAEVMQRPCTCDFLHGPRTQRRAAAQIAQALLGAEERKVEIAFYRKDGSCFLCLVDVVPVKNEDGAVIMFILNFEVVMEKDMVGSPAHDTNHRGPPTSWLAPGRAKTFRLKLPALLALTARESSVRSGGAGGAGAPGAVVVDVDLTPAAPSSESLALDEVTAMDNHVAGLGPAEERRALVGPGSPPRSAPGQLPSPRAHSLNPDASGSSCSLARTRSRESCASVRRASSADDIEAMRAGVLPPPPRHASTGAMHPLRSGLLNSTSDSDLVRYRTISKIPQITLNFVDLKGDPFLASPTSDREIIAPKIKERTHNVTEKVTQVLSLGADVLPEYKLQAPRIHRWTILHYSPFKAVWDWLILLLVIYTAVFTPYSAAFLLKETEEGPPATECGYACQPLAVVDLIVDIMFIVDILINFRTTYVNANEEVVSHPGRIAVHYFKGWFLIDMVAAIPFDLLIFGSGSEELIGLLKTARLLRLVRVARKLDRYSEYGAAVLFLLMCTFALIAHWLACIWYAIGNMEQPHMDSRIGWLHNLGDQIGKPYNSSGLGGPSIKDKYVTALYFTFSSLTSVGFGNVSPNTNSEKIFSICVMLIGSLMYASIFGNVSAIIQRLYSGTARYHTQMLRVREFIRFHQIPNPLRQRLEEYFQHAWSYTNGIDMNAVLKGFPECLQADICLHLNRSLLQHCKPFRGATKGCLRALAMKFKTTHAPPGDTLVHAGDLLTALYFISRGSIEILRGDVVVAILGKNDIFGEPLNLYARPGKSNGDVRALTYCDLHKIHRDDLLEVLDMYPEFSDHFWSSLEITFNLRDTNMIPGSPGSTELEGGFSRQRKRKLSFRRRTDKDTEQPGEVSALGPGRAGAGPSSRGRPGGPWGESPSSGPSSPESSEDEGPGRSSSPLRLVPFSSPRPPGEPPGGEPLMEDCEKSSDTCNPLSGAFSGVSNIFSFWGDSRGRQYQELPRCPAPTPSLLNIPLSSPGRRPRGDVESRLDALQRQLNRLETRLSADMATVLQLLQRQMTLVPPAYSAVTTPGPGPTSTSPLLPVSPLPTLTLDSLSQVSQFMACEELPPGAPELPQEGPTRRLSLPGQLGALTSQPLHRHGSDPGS

concentration at 6 h [2]: 94 µM
concentration at 6 h [3]: 15.4 µM
hepatocyte CLint [4]: 1.04 µL/min/1e6 cells
IC50 [6]: > 50 µM
IC50 [7]: > 50 µM
IC50 [8]: > 50 µM
AUC [9]: 38100 ng·h/mL
clearance [10]: 2.35 mL/min/kg
Vd [11]: 0.422 L/kg
AUC [12]: 17400 ng·h/mL
Tmax [13]: 6 h
half-life [14]: 4.08 h
bioavailability [15]: 45%
permeability [38]: permeable
Kp [39]: 8
Fu [40]: 0.6%
solubility [41]: 1 µM (≈ 0.435 µg/mL)
Structure (SMILES): CC(C)c1cc(Oc2c(Cl)cc(-n3nc(C#N)c(=O)[nH]c3=O)cc2Cl)n[nH]c1=O [RESMETIROM]
Activity [1]: Non-toxic
IC20 [5]: 30 µM
Activity [16]: Active
Activity [17]: Active
Activity [18]: Non-toxic
Activity [19]: Non-toxic
Activity [20]: Non-toxic
Activity [21]: Active
Activity [22]: Active
Activity [23]: Non-toxic
Activity [24]: Active
Activity [25]: Active
Activity [26]: Non-toxic
Activity [27]: Active
Activity [28]: Active
Activity [29]: Active
Activity [30]: Non-toxic
Activity [31]: Non-toxic
Activity [32]: Non-toxic
Activity [33]: Non-toxic
Activity [34]: 10%
Activity [35]: Non-toxic
Activity [36]: <=30%
Activity [37]: Active
